# Measured values: ChEMBL document CHEMBL5252546, “Salutaxel, a Conjugate of Docetaxel and a Muramyl Dipeptide (MDP) Analogue, Acts as Multifunctional Prodrug That Inhibits Tumor Growth and Metastasis” (J Med Chem, 2018)
# Active and inactive are the calls of the source. The calls are words filed in the database; no cut-off is given here.
# Experiments:
# MDA-MB-231 = test: Antitumor activity against human MDA-MB-231 cells xenografted with BALB/c mouse assessed as inhibition of tumor growth at 10 mg/kg,iv administrated once per week for 3 weeks; assay type: functional, organism-based
# Method in brief: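 BALB/c nu/nu mice given subcutaneous human tumour cells in the right flank; dosing began at about 100–120 mm3 mean volume; iv once weekly for 3 weeks, with equimolar parent drug as positive control; tumour volume and weight measured; n = 8, mean ± SEM, ANOVA and Student's t test.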
# [1] = Volume of distribution at steady state in female rat at 2 mg/kg,iv measured upto 24 hrs; assay type: ADME, organism-based; settings: in vivo, read-out: Vdss
# [2] = Cmax in rat at 2 mg/kg,iv measured upto 24 hrs; assay type: ADME, organism-based; set-up: time < 24 hrs, dose 2 mg/kg, route iv; settings: in vivo
# Method in brief: (§1)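 Rats were given a single iv injection at 2, 4 or 8 mg/kg. Plasma parent drug and released docetaxel were followed over time. Cmax, Tmax, AUC, MRT, t1/2, CL and Vss were reported for males, females and all animals combined.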
# [3] = Drug metabolism in mouse hepatocytes assessed as MDA-205 metabolite formation at 20 uM incubated for 180 mins; assay type: ADME, cell-based, Hepatocyte; settings: 3 h
# [4] = AUC (0-t) in rat at 8 mg/kg,iv measured upto 24 hrs; assay type: ADME, organism-based; set-up: dose 8 mg/kg, time < 24 hrs, route iv; settings: in vivo
# Method in brief: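 Single iv dose: rats 2, 4 or 8 mg/kg by intravenous injection; Beagle dogs 1, 2 or 4 mg/kg by intravenous infusion. Plasma concentration–time data were analysed by sex and pooled. Reported parameters: Cmax, Tmax, AUC0−t, AUC0−∞, MRT0−∞, t1/2, CL, Vss, given as mean ± SD.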
# [5] = Clearance in male Beagle dog at 2 mg/kg,iv measured upto 24 hrs; assay type: ADME, organism-based, Canis lupus familiaris; settings: in vivo
# Method in brief: (§2)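 Beagle dogs were given a single iv infusion at 1, 2 or 4 mg/kg. Plasma parent drug and released docetaxel were followed over time. Cmax, Tmax, AUC, MRT, t1/2, CL and Vss were reported by sex and for all dogs combined.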
# 4T1 [6] = test: Antitumor activity against mouse 4T1 cells implanted in BALB/c mouse assessed as decrease in spleen MMP9 expression level at 5 to 20 mg/kg,iv administrated once per week for 4 weeks by western blot assay; assay type: functional, organism-based; settings: dose 5-20 mg/kg
# Method in brief: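 4T1 fat-pad model in BALB/c mice, iv once weekly for 4 weeks; MMP9, MMP2 and NOD1 in spleen, lung and tumour by western blot, β-actin loading control; bands averaged over five mice per group, representative of two independent experiments.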
# [7] = Drug metabolism in rat bile assessed as metabolite docetaxel formation at 4 mg/kg,iv measured after 24 hrs; assay type: ADME, organism-based; settings: in vivo
# [8] = Toxicity in HaM/ICR mouse assessed as effect on motor autonomic activity at 5 to 20 mg/kg,iv; assay type: organism-based; settings: in vivo, dose 5-20 mg/kg
# [9] = Toxicity in BALB/c mouse xenografted with human A549/Taxol cells assessed as side effects at 10 mg/kg,iv administrated once per week for 3 weeks; assay type: organism-based, A549/TR; settings: in vivo, 504 h
# [10] = AUC (0-t) in mouse tumor implanted with mouse 4T1 cells at 10 mg/kg,iv measured upto 72 hrs; assay type: ADME, organism-based, Neoplasm; set-up: time < 72 hrs, dose 10 mg/kg, route iv
# Method in brief: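 4T1 tumor-bearing mice (4T1 cells implanted in the mammary fat pad) received a single iv dose of 10 mg/kg. Plasma and tumor tissue were sampled up to 72 h, with n = 6. Levels of parent and of released docetaxel were measured. AUC came from noncompartmental analysis, reported as mean ± SD.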
# [11] = Prodrug conversion in mouse plasma implanted with mouse 4T1 cells assessed as MRT of docetaxel at 4 mg/kg,iv measured upto 72 hrs; assay type: ADME, organism-based; settings: in vivo
# 4T1 [12] = test: Antitumor activity against mouse 4T1 cells implanted in BALB/c mouse assessed as decrease in serum MMP9 level at 20 mg/kg,iv administrated once per week for 4 weeks by ELISA; assay type: functional, organism-based
# Method in brief: (§3)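 4T1 fat-pad model in BALB/c mice, iv 5–20 mg/kg once weekly for 4 weeks, with vehicle and naive groups; serum MMP9, TIMP-1, IL-6 and S100A9 measured by mouse ELISA kits.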
# 4T1 [13] = test: Antitumor activity against mouse 4T1 cells xenografted with BALB/c mouse assessed as inhibition of tumor growth at 5 to 20 mg/kg,iv administrated once per week for 4 weeks; assay type: functional, organism-based; settings: dose 5-20 mg/kg
# Method in brief: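 4T1 cells injected into the mammary fat pad of BALB/c mice; iv saline vehicle or 5, 10 or 20 mg/kg once weekly for 4 weeks; body weight, tumour volume, tumour weight, lung metastatic nodule count and metastasis score recorded; n = 10, mean ± SEM, ANOVA and Student's t test.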
# [14] = Clearance in male rat at 4 mg/kg,iv measured upto 24 hrs; assay type: ADME, organism-based; settings: in vivo; method in brief: as §1
# 4T1 [15] = test: Antitumor activity against mouse 4T1 cells implanted in BALB/c mouse assessed as decrease in serum TIMP-1 level at 20 mg/kg,iv administrated once per week for 4 weeks by ELISA; assay type: functional, organism-based; method in brief: as §3
# [16] = Volume of distribution at steady state in rat at 8 mg/kg,iv measured upto 24 hrs; assay type: ADME, organism-based; settings: in vivo, read-out: Vdss
# [17] = Drug excretion in rat bile at 4 mg/kg,iv measured upto 48 hrs; assay type: ADME, organism-based; settings: read-out: Drug excretion
# Method in brief: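 Rats were dosed iv. Bile was collected from 0 to 48 h, and cumulative excretion of the unchanged prototype was expressed as a percentage of the dose.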
# [18] = Stability in mouse plasma assessed as compound remaining at 40 uM incubated for 6 hrs; assay type: ADME, cell-free
# [19] = Toxicity in Beagle dog assessed as decrease in blood pressure at 1 to 4 mg/kg,iv; assay type: organism-based, Canis lupus familiaris; settings: in vivo, dose 1-4 mg/kg
# [20] = Clearance in Beagle dog at 4 mg/kg,iv measured upto 24 hrs; assay type: ADME, organism-based, Canis lupus familiaris; settings: in vivo; method in brief: as §2
# 4T1 [21] = test: Antitumor activity against mouse 4T1 cells implanted in BALB/c mouse assessed as decrease in lung injury at 5.7 mg/kg,iv administrated once per week for 4 weeks by H and E staining based assay; assay type: functional, organism-based
# Method in brief: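 BALB/c mice bearing orthotopic mammary fat pad 4T1 tumors, dosed iv weekly for 4 weeks with saline vehicle as control. Lung sections stained with hematoxylin and eosin and examined by light microscopy at 40× for metastasis, inflammatory infiltration and alveolar wall thickening.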
# 4T1 [22] = test: Antitumor activity against mouse 4T1 cells implanted in BALB/c mouse assessed as decrease in tumor MMP2 expression level at 5.7 mg/kg,iv administrated once per week for 4 weeks in presence of compound 5b by western blot assay; assay type: functional, organism-based
# Method in brief: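 4T1 cells injected into mammary fat pads of BALB/c mice. Saline vehicle or test article given iv once weekly for 4 weeks. Spleen, lung and tumor lysates immunoblotted for MMP2/MMP9 with β-actin as loading control. Bands averaged over five mice per group, representative of two independent experiments.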
# [23] = Toxicity in BALB/c mouse xenografted with human MDA-MB-231 cells assessed as side effects at 5.7 mg/kg,iv administrated once per week for 3 weeks; assay type: organism-based; settings: in vivo, 504 h
# Method in brief: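 Nude BALB/c nu/nu mice received subcutaneous human tumour cells into the right flank. Dosing started at mean tumour volume of 100–120 mm3, iv once weekly for 3 weeks; the taxane arm was an equimolar control. Body weight and overt side effects were monitored. Mean ± SEM, n = 8.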
# 4T1 [24] = test: Antitumor activity against mouse 4T1 cells implanted in BALB/c mouse assessed as increase in tumor NOD1 expression level at 5.7 mg/kg,iv administrated once per week for 4 weeks in presence of MDA-205 by western blot assay; assay type: functional, organism-based
# Method in brief: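 Tumour-bearing BALB/c mice (4T1 cells into mammary fat pad) given iv saline vehicle or test agents once weekly for 4 weeks. Tumours excised and probed by western blot for MMP9, MMP2 and NOD1, β-actin as loading control. Bands averaged over five mice per group; representative of two independent experiments.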
structure (smiles),measurement,setting,value
CC(=O)O[C@@]12CO[C@@H]1C[C@H](O)[C@@]1(C)C(=O)[C@H](O)C3=C(C)[C@@H](OC(=O)[C@H](OC(=O)CCC(=O)NCCCC[C@H](NC(=O)CC[C@@H](NC(=O)[C@H](C)NC(=O)/C=C/c4ccc(F)cc4Cl)C(N)=O)C(=O)O)[C@@H](NC(=O)OC(C)(C)C)c4ccccc4)C[C@@](O)([C@@H](OC(=O)c4ccccc4)[C@H]21)C3(C)C,inhibition,MDA-MB-231,Active
same,Vd,[1],0.067 L/kg
same,Cmax,[2],15200 ng/mL
same,Drug metabolism,[3],Metabolite_Detected
same,AUC(0-t) at 24 h,[4],45800 ng·h/mL
same,clearance,[5],7.13 mL/min/kg
same,Activity,4T1 [6],Active
same,Drug metabolism,[7],Metabolite_Detected
same,Activity,[8],Non-Toxic
same,Activity,[9],Non-Toxic
same,AUC(0-t) at 72 h,[10],0.11 µM·h
same,MRT,[11],52.8 min
same,Activity,4T1 [12],Active
same,inhibition,4T1 [13],Dose-Dependent Effect
same,clearance,[14],3.28 mL/min/kg
same,Activity,4T1 [15],Active
same,Vd,[16],0.096 L/kg
same,dose excreted at 48 h,[17],82.9%
same,Stability,[18],Stable
same,Activity,[19],Toxic
same,clearance,[20],4.28 mL/min/kg
CC(=O)O[C@@]12CO[C@@H]1C[C@H](O)[C@@]1(C)C(=O)[C@H](O)C3=C(C)[C@@H](OC(=O)[C@H](O)[C@@H](NC(=O)OC(C)(C)C)c4ccccc4)C[C@@](O)([C@@H](OC(=O)c4ccccc4)[C@H]21)C3(C)C [DOCETAXEL ANHYDROUS],Activity,4T1 [21],Active
same,Activity,4T1 [22],inactive
same,Activity,[23],Non-Toxic
same,Activity,4T1 [24],inactive
